# Results reported in ChEMBL document CHEMBL3769317, “Aminothiazoles as Potent and Selective Sirt2 Inhibitors: A Structure-Activity Relationship Study” (J Med Chem, 2016).
# Target: T1, NAD-dependent protein deacetylase sirtuin-2 (Homo sapiens, UniProt Q8IXJ6)
# T1 sequence (Q8IXJ6 whole entry): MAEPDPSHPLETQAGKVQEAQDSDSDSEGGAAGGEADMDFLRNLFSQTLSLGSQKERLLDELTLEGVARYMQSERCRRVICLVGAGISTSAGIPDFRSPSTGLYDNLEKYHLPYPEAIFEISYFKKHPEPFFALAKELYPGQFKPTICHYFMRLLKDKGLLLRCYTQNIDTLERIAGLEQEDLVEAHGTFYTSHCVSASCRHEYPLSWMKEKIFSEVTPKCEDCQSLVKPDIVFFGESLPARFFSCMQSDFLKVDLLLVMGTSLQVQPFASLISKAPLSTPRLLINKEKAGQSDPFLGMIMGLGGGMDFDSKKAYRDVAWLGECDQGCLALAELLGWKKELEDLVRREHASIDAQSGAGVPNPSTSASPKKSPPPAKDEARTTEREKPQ
# Assay: Inhibition of N-terminal his6-tagged human SIRT2 (25 to 389 amino acids) using ZMAL as substrate after 4 hrs by fluorescence-based microplate reader method
row,SMILES,IC50
1,NC(=O)c1ccc[n+](CC(=O)Nc2ncc(Cc3cccc4ccccc34)s2)c1,289 µM
2,CCc1cc(CC)nc(SCC(=O)Nc2ncc(Cc3cccc4ccccc34)s2)n1,45.6 µM
3,O=C(CSc1nnc(-c2ccccc2)c(-c2ccccc2)n1)Nc1nnc(-c2ccccc2)s1,19.9 µM
4,CCOc1cccc(Cc2cnc(NC(=O)CSc3nc(C)cc(C)n3)s2)c1,1.33 µM
5,Cc1cc(C)nc(SCC(=O)Nc2ncc(Cc3ccc(Cl)cc3)s2)n1,3.4 µM
6,Cc1cc(C)nc(SCC(=O)Nc2nnc(Cc3ccc(Br)cc3)s2)n1,168 µM
7,Cc1cc(C)nc(SCC(=O)Nc2ncc(Cc3ccc(-c4ccccc4)cc3)s2)n1,164 µM
8,Cc1ccc(Cc2cnc(NC(=O)CSc3nc(C)cc(C)n3)s2)cc1,4.72 µM
9,Cc1cc(C)nc(SCC(=O)N(C)c2ncc(Cc3cccc4ccccc34)s2)n1,> 100 µM
10,CCC(Sc1nc(C)cc(C)n1)C(=O)Nc1ncc(Cc2cccc3ccccc23)s1 (racemic),0.54 µM
11,Cc1cccc(Cc2cnc(NC(=O)CSc3nc(C)cc(C)n3)s2)c1,1.64 µM
12,Cc1cc(C)nc(SCC(=O)Nc2ncc(Cc3cccc4ccc(Br)cc34)s2)n1,0.21 µM
13,Cc1cc(C)nc(SCC(=O)Nc2ncc(C(=O)Nc3cccc4ccccc34)s2)n1,33 µM
14,Cc1cc(C)cc(SCC(=O)Nc2ncc(Cc3cccc4ccccc34)s2)c1,207 µM
15,Cc1cc(C)nc(SC(C)C(=O)Nc2ncc(Cc3cccc4ccccc34)s2)n1 (racemic),0.42 µM
16,Cc1cc(C)nc(SC(C)C(=O)Nc2ncc(Cc3ccc(-c4ccccc4)cc3)s2)n1 (racemic),33 µM
17,O=C(CSc1cccc(O)c1)Nc1ncc(Cc2cccc3ccccc23)s1,143 µM

row,SMILES,IC50
1,Cc1cc(C)nc(SC(C)C(=O)Nc2ncc(Cc3cccc4ccc(Cl)cc34)s2)n1 (racemic),0.54 µM
2,CCOc1ccc2nc(NC(=O)CSc3nc(C)cc(C)n3)sc2c1,77.8 µM
3,O=C(CSc1ncccn1)Nc1ncc(Cc2cccc3ccccc23)s1,2.34 µM
4,Cc1cc(C)nc(SCC(=O)Nc2nnc(Cc3cccc4ccccc34)s2)n1,1.89 µM
5,Cc1nc(SCC(=O)Nc2ncc(Cc3cccc4ccccc34)s2)nc(C)c1C,15 µM
6,Cc1cc(C)nc(S[C@@H](C)C(=O)Nc2ncc(Cc3cccc4ccccc34)s2)n1,0.26 µM
7,CCC(Sc1nc(C)cc(C)n1)C(=O)Nc1ncc(Cc2cccc3ccc(Cl)cc23)s1 (racemic),0.32 µM
8,COc1ccc(Cc2cnc(NC(=O)C(C)Sc3nc(C)cc(C)n3)s2)cc1 (racemic),14.6 µM
9,Cc1cc(C)nc(SCC(=O)Nc2nnc(C(F)(F)F)s2)n1,503 µM
10,Cc1cc(C)nc(SCC(=O)Nc2nnc(Cc3ccc(Cl)cc3)s2)n1,30.9 µM
11,Cc1cc(C)nc(S[C@H](C)C(=O)Nc2ncc(Cc3cccc4ccccc34)s2)n1,9.77 µM
12,CCCc1cc(O)nc(SCC(=O)Nc2ncc(Cc3cccc4ccccc34)s2)n1,127 µM
13,Cc1ccnc(SCC(=O)Nc2ncc(Cc3cccc4ccccc34)s2)n1,1.45 µM
14,Cc1cc(C)nc(SCC(=O)Nc2ncc(Cc3c(C)ccc4ccccc34)s2)n1,0.31 µM
15,Cc1cc(C)nc(SCC(=O)Nc2ncc(Cc3cccc4cc(Cl)ccc34)s2)n1,0.48 µM
16,CC(Sc1ncccn1)C(=O)Nc1ncc(Cc2cccc3ccccc23)s1 (racemic),1.92 µM

# Target: T2, NAD-dependent protein deacetylase sirtuin-1 (Homo sapiens) (UniProt Q96EB6)
# T2 sequence (whole entry): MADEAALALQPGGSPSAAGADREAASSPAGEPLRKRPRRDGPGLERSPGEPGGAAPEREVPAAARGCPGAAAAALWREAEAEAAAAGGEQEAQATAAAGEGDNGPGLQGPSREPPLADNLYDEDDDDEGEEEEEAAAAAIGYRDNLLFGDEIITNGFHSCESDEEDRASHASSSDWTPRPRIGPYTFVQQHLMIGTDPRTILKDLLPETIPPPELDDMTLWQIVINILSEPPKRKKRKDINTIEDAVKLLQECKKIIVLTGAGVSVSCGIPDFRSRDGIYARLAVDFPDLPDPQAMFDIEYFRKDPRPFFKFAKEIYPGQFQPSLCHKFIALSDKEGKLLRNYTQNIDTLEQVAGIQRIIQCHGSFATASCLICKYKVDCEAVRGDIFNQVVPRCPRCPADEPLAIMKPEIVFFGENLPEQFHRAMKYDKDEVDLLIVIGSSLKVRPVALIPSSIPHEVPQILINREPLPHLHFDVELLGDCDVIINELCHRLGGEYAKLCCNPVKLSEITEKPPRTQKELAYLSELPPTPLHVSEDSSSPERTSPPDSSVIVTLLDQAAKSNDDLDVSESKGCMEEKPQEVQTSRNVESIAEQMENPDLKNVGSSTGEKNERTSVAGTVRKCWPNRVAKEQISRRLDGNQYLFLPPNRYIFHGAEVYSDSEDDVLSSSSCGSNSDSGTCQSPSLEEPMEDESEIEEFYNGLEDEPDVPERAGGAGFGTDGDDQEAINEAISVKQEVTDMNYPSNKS
# Assay: Inhibition of GST-tagged human SIRT1 (133 to 747 amino acids) using ZMAL as substrate at 200 uM after 4 hrs by fluorescence-based microplate reader method
row,SMILES,inhibition
1,O=C(CSc1ccc(Cl)cc1)Nc1ncc(Cc2cccc3ccccc23)s1,< 10%
2,NC(=O)c1ccc[n+](CC(=O)Nc2ncc(Cc3cccc4ccccc34)s2)c1,39%
3,CCc1cc(CC)nc(SCC(=O)Nc2ncc(Cc3cccc4ccccc34)s2)n1,< 10%
4,O=C(CSc1nnc(-c2ccccc2)c(-c2ccccc2)n1)Nc1nnc(-c2ccccc2)s1,< 10%
5,CCOc1cccc(Cc2cnc(NC(=O)CSc3nc(C)cc(C)n3)s2)c1,< 10%
6,Cc1cc(C)nc(SCC(=O)Nc2ncc(Cc3ccc(Cl)cc3)s2)n1,< 10%
7,Cc1cc(C)nc(SCC(=O)Nc2nnc(Cc3ccc(Br)cc3)s2)n1,< 10%
8,CCc1cc(CC)nc(SCC(=O)Nc2ncc(Cc3ccc(OC)cc3)s2)n1,17%
9,Cc1cc(C)nc(SCC(=O)Nc2ncc(Cc3ccc(-c4ccccc4)cc3)s2)n1,29%
10,Cc1ccc(Cc2cnc(NC(=O)CSc3nc(C)cc(C)n3)s2)cc1,16%
11,CCc1cc(CC)nc(SCC(=O)Nc2ncc(Cc3ccc(Cl)cc3)s2)n1,18%
12,O=C(CSc1nc(-c2ccccc2)cc(-c2ccccc2)n1)Nc1ncc(Cc2ccc(Cl)cc2)s1,11%
13,Cc1cc(C)nc(SCC(=O)N(C)c2ncc(Cc3cccc4ccccc34)s2)n1,< 10%
14,Cc1ccccc1Cc1cnc(NC(=O)CSc2ncccn2)s1,11%
15,CCC(Sc1nc(C)cc(C)n1)C(=O)Nc1ncc(Cc2cccc3ccccc23)s1 (racemic),35%
16,Cc1cccc(Cc2cnc(NC(=O)CSc3nc(C)cc(C)n3)s2)c1,18%
17,CC(=O)Nc1ncc(C)s1,< 10%
18,Nc1cc(N)nc(SCC(=O)Nc2ncc(Cc3cccc4ccccc34)s2)n1,< 10%
19,COc1ccc(Cc2cnc(NC(=O)CSc3nc(C)cc(C)n3)s2)cc1,< 10%
20,Cc1cc(C)nc(SCC(=O)Nc2ncc(Cc3cccc4ccc(Br)cc34)s2)n1,< 10%
21,Cc1cc(C)nc(SCC(=O)Nc2nc(-c3ccc4ccccc4c3)cs2)n1,23%
22,Cc1cc(C)nc(SCC(=O)Nc2nnc(Cc3ccccc3)s2)n1,< 10%
23,Cc1cc(C)nc(SCC(=O)Nc2ncc(C(=O)Nc3cccc4ccccc34)s2)n1,< 10%
24,Cc1cc(C)cc(SCC(=O)Nc2ncc(Cc3cccc4ccccc34)s2)c1,16%
25,Cc1cc(C)nc(SC(C)C(=O)Nc2ncc(Cc3cccc4ccccc34)s2)n1 (racemic),17%
26,Cc1cc(C)nc(SC(C)C(=O)Nc2ncc(Cc3ccc(-c4ccccc4)cc3)s2)n1 (racemic),14%
27,COc1ccc(Cc2cnc(NC(=O)/C=C/c3ccco3)s2)cc1,28%

row,SMILES,inhibition
1,O=C(CSc1cccc(O)c1)Nc1ncc(Cc2cccc3ccccc23)s1,< 10%
2,Cc1cc(C)nc(SC(C)C(=O)Nc2ncc(Cc3cccc4ccc(Cl)cc34)s2)n1 (racemic),< 10%
3,Cc1cc(C)nc(SCC(=O)Nc2nnc(C)s2)n1,< 10%
4,CCOc1ccc2nc(NC(=O)CSc3nc(C)cc(C)n3)sc2c1,16%
5,Cc1cc(C)nc(SCC(=O)Nc2ncc(Cc3ccccc3C)s2)n1,14%
6,Cc1cc(O)nc(SCC(=O)Nc2ncc(Cc3cccc4ccccc34)s2)n1,< 10%
7,O=C(CSc1ncccn1)Nc1ncc(Cc2cccc3ccccc23)s1,17%
8,CCc1cc(CC)nc(SCC(=O)Nc2ncc(Cc3cccc(C)c3)s2)n1,< 10%
9,CCc1cc(CC)nc(SC(C)C(=O)Nc2ncc(Cc3ccc(OC)cc3)s2)n1 (racemic),18%
10,Cc1cc(C)nc(SCC(=O)Nc2nnc(Cc3cccc4ccccc34)s2)n1,< 10%
11,Cc1nc(SCC(=O)Nc2ncc(Cc3cccc4ccccc34)s2)nc(C)c1C,< 10%
12,Nc1ccccc1SCC(=O)Nc1ncc(Cc2cccc3ccccc23)s1,< 10%
13,Cc1cc(C)nc(SCC(N)=O)n1,< 10%
14,Cc1cc(C)nc(S[C@@H](C)C(=O)Nc2ncc(Cc3cccc4ccccc34)s2)n1,< 10%
15,CCC(Sc1nc(C)cc(C)n1)C(=O)Nc1ncc(Cc2cccc3ccc(Cl)cc23)s1 (racemic),< 10%
16,COc1ccc(Cc2cnc(NC(=O)C(C)Sc3nc(C)cc(C)n3)s2)cc1 (racemic),27%
17,Cc1cc(C)nc(SCC(=O)Nc2nnc(C(F)(F)F)s2)n1,12%
18,Cc1cc(C)nc(SCC(=O)Nc2nnc(Cc3ccc(Cl)cc3)s2)n1,< 10%
19,Cc1cc(C)nc(S[C@H](C)C(=O)Nc2ncc(Cc3cccc4ccccc34)s2)n1,< 10%
20,O=C(CSc1ncccn1)Nc1ncc(Cc2ccccc2)s1,12%
21,CCCc1cc(O)nc(SCC(=O)Nc2ncc(Cc3cccc4ccccc34)s2)n1,22%
22,Cc1ccnc(SCC(=O)Nc2ncc(Cc3cccc4ccccc34)s2)n1,< 10%
23,Cc1cc(C)nc(SCC(=O)Nc2ncc(Cc3c(C)ccc4ccccc34)s2)n1,< 10%
24,Cc1cc(C)nc(SCC(=O)Nc2ncc(Cc3cccc4cc(Cl)ccc34)s2)n1,20%
25,CC(Sc1ncccn1)C(=O)Nc1ncc(Cc2cccc3ccccc23)s1 (racemic),21%
26,Cc1cc(C)nc(SCC(=O)Nc2ncc(Cc3ccc4ccccc4c3)s2)n1,< 10%

# Target: T3, NAD-dependent protein deacetylase sirtuin-2 (Homo sapiens) (UniProt Q8IXJ6)
# T3 sequence (whole entry): T1 sequence (Q8IXJ6 whole entry)
# Assay: Inhibition of N-terminal his6-tagged human SIRT2 (25 to 389 amino acids) using ZMAL as substrate at 50 uM after 4 hrs by fluorescence-based microplate reader method
# Outline: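 Fluorogenic deacetylation assay: hSirt1 133-747 or hSirt2 25-389 in 50 mM Tris, 137 mM NaCl, 2.7 mM KCl, pH 8.0, with NAD+ 500 µM and ZMAL (Cbz-Lys(acetyl)-AMC) 10,5 µM final, inhibitor in DMSO (5% v/v final). Control conversion kept near 15-30%. 4 h at 37 °C, then trypsin/nicotinamide stop for 20 min at 37 °C. Fluorescence read at 390/460 nm. % inhibition taken against no-inhibitor controls. At least duplicates.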
row,SMILES,inhibition
1,O=C(CSc1ccc(Cl)cc1)Nc1ncc(Cc2cccc3ccccc23)s1,< 10%
2,CCc1cc(CC)nc(SCC(=O)Nc2ncc(Cc3ccc(OC)cc3)s2)n1,48%
3,CCc1cc(CC)nc(SCC(=O)Nc2ncc(Cc3ccc(Cl)cc3)s2)n1,38%
4,O=C(CSc1nc(-c2ccccc2)cc(-c2ccccc2)n1)Nc1ncc(Cc2ccc(Cl)cc2)s1,46%
5,Cc1ccccc1Cc1cnc(NC(=O)CSc2ncccn2)s1,< 10%
6,CC(=O)Nc1ncc(C)s1,< 10%
7,Nc1cc(N)nc(SCC(=O)Nc2ncc(Cc3cccc4ccccc34)s2)n1,25%
8,COc1ccc(Cc2cnc(NC(=O)CSc3nc(C)cc(C)n3)s2)cc1,48%
9,Cc1cc(C)nc(SCC(=O)Nc2nc(-c3ccc4ccccc4c3)cs2)n1,35%
10,Cc1cc(C)nc(SCC(=O)Nc2nnc(Cc3ccccc3)s2)n1,18%
11,COc1ccc(Cc2cnc(NC(=O)/C=C/c3ccco3)s2)cc1,18%
12,Cc1cc(C)nc(SCC(=O)Nc2nnc(C)s2)n1,< 10%
13,Cc1cc(C)nc(SCC(=O)Nc2ncc(Cc3ccccc3C)s2)n1,52%
14,Cc1cc(O)nc(SCC(=O)Nc2ncc(Cc3cccc4ccccc34)s2)n1,35%
15,CCc1cc(CC)nc(SCC(=O)Nc2ncc(Cc3cccc(C)c3)s2)n1,< 10%
16,CCc1cc(CC)nc(SC(C)C(=O)Nc2ncc(Cc3ccc(OC)cc3)s2)n1 (racemic),40%
17,Nc1ccccc1SCC(=O)Nc1ncc(Cc2cccc3ccccc23)s1,36%
18,Cc1cc(C)nc(SCC(N)=O)n1,< 10%
